# Source: ChEMBL document CHEMBL3600302, “A Ligand-Based Drug Design. Discovery of 4-Trifluoromethyl-7,8-pyranocoumarin as a Selective Inhibitor of Human Cytochrome P450 1A2” (J Med Chem, 2015)
# Key:
# Cytochrome P450 1A1 [1] = molecular target: T1, Cytochrome P450 1A1 (Homo sapiens, UniProt P04798); experiment: Inhibition of human microsomal CYP1A1-dependent ethoxyresorufin-O-deethylase activity by spectrofluorimetric analysis in presence of NADPH regenerating solution
# T1 sequence (P04798 whole entry): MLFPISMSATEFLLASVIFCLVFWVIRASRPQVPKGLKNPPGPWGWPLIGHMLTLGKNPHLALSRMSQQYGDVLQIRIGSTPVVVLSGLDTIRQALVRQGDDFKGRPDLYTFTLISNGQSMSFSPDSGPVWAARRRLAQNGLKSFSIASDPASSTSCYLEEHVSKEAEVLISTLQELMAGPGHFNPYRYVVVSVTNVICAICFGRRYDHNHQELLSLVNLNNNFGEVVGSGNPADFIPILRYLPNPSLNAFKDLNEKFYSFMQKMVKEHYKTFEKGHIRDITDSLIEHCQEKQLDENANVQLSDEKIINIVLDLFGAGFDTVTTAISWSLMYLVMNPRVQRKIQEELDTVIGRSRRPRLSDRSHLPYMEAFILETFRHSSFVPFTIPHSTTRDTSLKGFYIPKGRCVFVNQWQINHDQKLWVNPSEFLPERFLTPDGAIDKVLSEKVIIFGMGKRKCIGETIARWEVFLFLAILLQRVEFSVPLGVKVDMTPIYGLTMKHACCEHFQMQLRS
# In short: (§1)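 Microsomal P450 (final 5 nM) in 0.1 M potassium phosphate pH 7.6 with MgCl2 at 37 °C. Substrate final 5 µM: ethoxyresorufin for 1A1/1B1, methoxyresorufin for 1A2. […] Ki was taken as the x-intercept of Dixon plots (1/v0 vs [I]). Mean ± SD of three independent experiments. Selectivity ratios are ratios of these Ki.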
# Cytochrome P450 1A2 [2] = molecular target: T2, Cytochrome P450 1A2 (Homo sapiens, UniProt P05177); experiment: Inhibition of human microsomal CYP1A2-dependent methoxyresorufin-O-demethylase activity by spectrofluorimetric analysis in presence of NADPH regenerating solution
# T2 sequence (P05177 whole entry): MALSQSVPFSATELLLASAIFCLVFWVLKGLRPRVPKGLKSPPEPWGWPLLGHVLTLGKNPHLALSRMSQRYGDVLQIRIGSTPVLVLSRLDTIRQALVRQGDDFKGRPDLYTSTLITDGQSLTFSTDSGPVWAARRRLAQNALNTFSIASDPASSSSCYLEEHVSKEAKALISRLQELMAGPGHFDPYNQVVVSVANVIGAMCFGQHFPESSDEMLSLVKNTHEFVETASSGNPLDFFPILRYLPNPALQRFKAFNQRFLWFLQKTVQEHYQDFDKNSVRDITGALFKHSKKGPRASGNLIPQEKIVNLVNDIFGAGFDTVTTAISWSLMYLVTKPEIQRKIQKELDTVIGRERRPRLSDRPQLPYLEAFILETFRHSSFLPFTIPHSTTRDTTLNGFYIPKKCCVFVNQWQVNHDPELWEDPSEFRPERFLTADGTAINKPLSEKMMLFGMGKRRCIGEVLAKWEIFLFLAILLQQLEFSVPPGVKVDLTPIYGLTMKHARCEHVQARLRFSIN
# In short: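 Microsomal P450 (final 5 nM) in 0.1 M potassium phosphate pH 7.6 with MgCl2 at 37 °C. Substrate final 5 µM: ethoxyresorufin for 1A1/1B1, methoxyresorufin for 1A2. Ki was taken as the x-intercept of Dixon plots (1/v0 vs [I]). Mean ± SD of three independent experiments. Selectivity ratios are ratios of these Ki.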
# Cytochrome P450 1A1 [3] = molecular target: T1, Cytochrome P450 1A1; experiment: Inhibition of human microsomal CYP1A1-dependent ethoxyresorufin-O-deethylase activity at 10 nM preincubated for 5 mins followed by NADPH regenerating solution and substrate addition measured over 6 mins by spectrofluorimetric analysis; conditions: 0.1 h, 0.01 µM
# In short: (§2)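 Microsomal P450 in 0.1 M potassium phosphate pH 7.6 with MgCl2 and 10 nM inhibitor in DMSO, 2 mL final. Preincubated 5 min at 37 °C either with NADPH-regenerating solution, or without it, with NADPH then added at start. Reaction started with ethoxyresorufin (final 5 µM). Resorufin formation followed 6 min at 37 °C.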
# [4] = molecular target: T3, Aryl hydrocarbon receptor (Homo sapiens, UniProt P35869); experiment: Activation of human AhR expressed in Saccharomyces cerevisiae MYA-3637 assessed as upregulation of […] at >10^-7 M by LacZ reporter assay; format: ADME
# T3 sequence (P35869 whole entry): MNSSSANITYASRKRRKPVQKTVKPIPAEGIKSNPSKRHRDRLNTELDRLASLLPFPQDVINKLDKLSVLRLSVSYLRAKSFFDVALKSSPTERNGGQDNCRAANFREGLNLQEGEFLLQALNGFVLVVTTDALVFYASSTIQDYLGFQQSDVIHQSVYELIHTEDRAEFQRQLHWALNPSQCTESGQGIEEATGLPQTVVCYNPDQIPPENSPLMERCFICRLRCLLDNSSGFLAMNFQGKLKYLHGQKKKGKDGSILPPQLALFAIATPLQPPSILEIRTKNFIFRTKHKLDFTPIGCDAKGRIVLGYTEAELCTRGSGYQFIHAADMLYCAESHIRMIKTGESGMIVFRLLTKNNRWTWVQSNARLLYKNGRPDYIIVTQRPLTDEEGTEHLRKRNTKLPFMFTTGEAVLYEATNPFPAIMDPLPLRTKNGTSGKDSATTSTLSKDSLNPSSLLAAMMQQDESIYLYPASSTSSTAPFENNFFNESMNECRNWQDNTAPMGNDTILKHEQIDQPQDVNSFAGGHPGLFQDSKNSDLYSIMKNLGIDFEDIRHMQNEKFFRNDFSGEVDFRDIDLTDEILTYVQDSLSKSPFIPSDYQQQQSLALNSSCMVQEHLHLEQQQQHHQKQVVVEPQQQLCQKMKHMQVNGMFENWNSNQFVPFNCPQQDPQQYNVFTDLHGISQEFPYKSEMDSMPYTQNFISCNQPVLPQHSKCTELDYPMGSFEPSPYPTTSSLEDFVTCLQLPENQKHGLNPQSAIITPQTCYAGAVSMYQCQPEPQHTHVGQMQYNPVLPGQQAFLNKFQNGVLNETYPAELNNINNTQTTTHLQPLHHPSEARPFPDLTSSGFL
# In short: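 Yeast MYA-3637 carrying integrated human AhR (GAL promoter) and a lacZ reporter, grown on synthetic minimal medium without tryptophan, with galactose as carbon source. Compounds in DMSO were added to overnight culture in quadruplicate. Next day A600 was read, then lysis buffer (0.2% sarcosyl, 1 mM DTT, 0.4 mg/mL ONPG) was added. A405/A600 ratio was taken. βNF 10^-8 M served as positive control. At least three repeats.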
# Cytochrome P450 1A1 [5] = molecular target: T1, Cytochrome P450 1A1; experiment: Inhibition of human microsomal CYP1A1-dependent ethoxyresorufin-O-deethylase activity at 10 nM measured over 6 mins by spectrofluorimetric analysis in absence of NADPH regenerating solution; conditions: 0.1 h, 0.01 µM; in short: as §2
# Cytochrome P450 1A2 [6] = molecular target: T2, Cytochrome P450 1A2; experiment: Inhibition of human microsomal CYP1A2-dependent methoxyresorufin-O-demethylase activity at 10 nM measured over 6 mins by spectrofluorimetric analysis in absence of NADPH regenerating solution; conditions: 0.1 h, 0.01 µM
# Cytochrome P450 1A2 [7] = molecular target: T2, Cytochrome P450 1A2; experiment: Inhibition of human microsomal CYP1A2-dependent methoxyresorufin-O-demethylase activity measured over 6 mins by spectrofluorimetric analysis; conditions: 0.1 h; in short: as §1
structure (smiles),measurement,setting,value
Cc1cc2c(ccc3c(=O)cc(-c4ccccc4)oc32)o1,Ki,Cytochrome P450 1A1 [1],0.43 µM
same,Ki,Cytochrome P450 1A2 [2],0.03 µM
same,inhibition (INH),Cytochrome P450 1A1 [3],Not Active
same,Activity,[4],Active
same,inhibition (INH),Cytochrome P450 1A1 [5],Not Active
same,inhibition (INH),Cytochrome P450 1A2 [6],Active
same,inhibition (INH),Cytochrome P450 1A2 [7],Dose-dependent effect
